Test results from ChEMBL document CHEMBL1131064, “Design, synthesis, and anticonvulsant activity of 1-(pyrid-3-ylsulfonamido)-2-nitroethylenes” (J Med Chem, 1998).

How the values were obtained:
Mus musculus [1] = assay: Tested for anticonvulsant activity by measuring its ability to protect against NMDLA(340 mg/kg) induced convulsions at the time of peak effect of 4h.; format: functional
Mus musculus [2] = assay: Tested for anticonvulsant activity by measuring its ability to protect against bicuculline (2.7 mg/kg) induced convulsions at the time of peak effect of 4h.; format: functional
Mus musculus [3] = species on record: Mus musculus; assay: Tested for anticonvulsant activity by measuring its ability to protect against electric shock in maximal electroshock seizure (MES) test at the time of peak effect of 4 hr; format: functional
Mus musculus [4] = assay: Tested for anticonvulsant activity by measuring its ability to protect against pentetrazole (85 mg/kg) induced convulsions at the time of peak effect of 4h.; format: functional
How it was run: (§1)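 Groups of eight male OF-1 mice (22-25 g) received the test compound ip (10 mL/kg) at doses up to 100 mg/kg. At the MES-derived time of peak effect, pentetrazole 85 mg/kg in 0.9% NaCl was given sc and protection against convulsions recorded. ED50 and 95% confidence intervals were computed by Litchfield–Wilcoxon.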

Mus musculus [5] = assay: Tested for anticonvulsant activity by measuring its ability to protect against strychnine(1.2 mg/kg) induced convulsions at the time of peak effect of 4 hr; format: functional
[6] = Neurotoxicity was evaluated at a time of peak effect of 4 hr; format: toxicity; conditions: mouse
[7] = Partition coefficient in 1-octanol phosphate buffer at pH 7.40; format: physicochemical; conditions: pH 7.4
How it was run: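 Shake-flask partition between 1-octanol and phosphate buffer at pH 7.40.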

[8] = Partition coefficient (logP); format: physicochemical; conditions: octanol/water
How it was run: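 log P obtained by extrapolation from RP-HPLC log k′. The basis is a correlation of log k′ with shake-flask log P in 1-octanol/phosphate buffer pH 7.40, built from reference compounds.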

Mus musculus [9] = species on record: Mus musculus; assay: Tested for anticonvulsant activity by measuring rate of mice protected against electric shock applied at 0.5 hr after injection in maximal electroshock seizure (MES) test; out of 6; format: functional
How it was run: (§2)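 Screen in male OF-1 mice (22-25 g), groups of six or seven, given 30 mg/kg ip at 10 mL/kg. Corneal electroshock (50 mA, 60 Hz, 0.2 s) was applied 0.5 or 3 h post-injection. Protection was scored as abolition of hind limb tonic extension and reported as the rate of protected mice.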

Mus musculus [10] = species on record: Mus musculus; assay: Tested for anticonvulsant activity by measuring rate of mice protected against electric shock applied at 3 hr after injection in maximal electroshock seizure (MES) test; out of 7; format: functional; how it was run: as §2
Rattus norvegicus = assay: Urinary volume excreted over 4 hr by rats after oral administration of 30 mg/kg; format: functional, Urine
How it was run: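 Male Wistar rats (193-229 g) were dosed orally with 30 mg/kg in 0.9% NaCl/0.1% methocel at 40 mL/kg; three rats shared a metabolism cage. Urine was collected over 4 h and expressed as mL/kg.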

Mus musculus [11] = species on record: Mus musculus; assay: Tested for anticonvulsant activity by measuring rate of mice protected against electric shock applied at 3 h after injection in maximal electroshock seizure (MES) test; out of 6; format: functional; how it was run: as §2
Mus musculus [12] = assay: Tested for anticonvulsant activity by measuring its ability to protect against strychnine(1.2 mg/kg) induced convulsions at the time of peak effect of 3h; format: functional
How it was run: (§3)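 OF-1 male mice, eight per group, were given compound ip at up to 100 mg/kg. At the MES time of peak effect, a convulsant in 0.9% NaCl was injected sc; bicuculline was dissolved in warmed 0.1 N HCl/0.9% NaCl and used within 30 min. ED50 with 95% CI was computed by Litchfield–Wilcoxon.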

Mus musculus [13] = assay: Tested for anticonvulsant activity by measuring its ability to protect against NMDLA(340 mg/kg) induced convulsions at the time of peak effect of 3h.; format: functional; how it was run: as §3
Mus musculus [14] = assay: Tested for anticonvulsant activity by measuring its ability to protect against bicuculline (2.7 mg/kg) induced convulsions at the time of peak effect of 3h.; format: functional
How it was run: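 Male OF-1 mice (22-25 g), eight per group, given the test compound ip (10 mL/kg) at doses up to 100 mg/kg. Bicuculline 2.70 mg/kg, dissolved in warmed 0.1 N HCl plus 0.9% NaCl (10 mL/kg) and used within 30 min, was injected sc at the MES time of peak effect. Protection scored; ED50 with 95% CI by Litchfield–Wilcoxon.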

Mus musculus [15] = species on record: Mus musculus; assay: Tested for anticonvulsant activity by measuring its ability to protect against electric shock in maximal electroshock seizure (MES) test at the time of peak effect of 3h; format: functional
How it was run: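 Male OF-1 mice (22-25 g) were dosed ip at 10 mL/kg and tested at the peak-effect time. Corneal electroshock was 50 mA, 60 Hz, 0.2 s; protection meant abolition of hind limb tonic extension. Groups of eight mice received varying doses. ED50 with 95% CI was computed by Litchfield–Wilcoxon.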

Mus musculus [16] = assay: Tested for anticonvulsant activity by measuring its ability to protect against pentetrazole (85 mg/kg) induced convulsions at the time of peak effect of 3h.; format: functional; how it was run: as §3
[17] = Neurotoxicity was evaluated at a time of peak effect of 3h; format: toxicity; conditions: mouse
Mus musculus [18] = assay: Tested for anticonvulsant activity by measuring its ability to protect against strychnine(1.2 mg/kg) induced convulsions at the time of peak effect of 2 hr; format: functional; how it was run: as §3
Mus musculus [19] = assay: Tested for anticonvulsant activity by measuring its ability to protect against NMDLA(340 mg/kg) induced convulsions at the time of peak effect of 2 hr.; format: functional; how it was run: as §3
Mus musculus [20] = species on record: Mus musculus; assay: Tested for anticonvulsant activity by measuring its ability to protect against electric shock in maximal electroshock seizure (MES) test at the time of peak effect of 2 hr
Mus musculus [21] = assay: Tested for anticonvulsant activity by measuring its ability to protect against pentetrazole (85 mg/kg) induced convulsions at the time of peak effect of 2 hr.; format: functional; how it was run: as §1
Mus musculus [22] = assay: Tested for anticonvulsant activity by measuring its ability to protect against bicuculline (2.7 mg/kg) induced convulsions at the time of peak effect of 2 hr.; format: functional; how it was run: as §3

| SMILES | logP [8] | No. of mice protected (Mus musculus [9]) | No. of mice protected (Mus musculus [10]) | Diuresis (Rattus norvegicus) | No. of mice protected (Mus musculus [11]) | other results |
| --- | --- | --- | --- | --- | --- | --- |
| O=S(=O)(NC(=S)NC1CCCCC1)c1cnccc1NC1CCCCCCC1 |  |  |  |  |  | ED50 (Mus musculus [1]): > 100 mg/kg; ED50 (Mus musculus [2]): > 100 mg/kg; ED50 (Mus musculus [3]): 1.19 mg/kg; ED50 (Mus musculus [4]): > 100 mg/kg; ED50 (Mus musculus [5]): > 100 mg/kg; TD50 at 4 h [6]: 147 mg/kg |
| CC(C)N/C(=C\[N+](=O)[O-])NS(=O)(=O)c1cnccc1NC1CCCC1 |  |  |  |  |  | logD [7]: 0.538 |
| O=[N+]([O-])/C=C(\NC1CCCCCC1)NS(=O)(=O)c1cnccc1NC1CCCCC1 | 1.97 | 0 | 5 | 20 mL/kg |  |  |
| O=[N+]([O-])/C=C(\NC1CCCCCC1)NS(=O)(=O)c1cnccc1NC1CCCCCC1 | 2.3 | 1 |  | 25 mL/kg | 5 |  |
| CCNc1ccncc1S(=O)(=O)N/C(=C/[N+](=O)[O-])NC(C)C |  |  |  |  |  | logD [7]: -0.482 |
| O=[N+]([O-])/C=C(\NC1CCCCC1)NS(=O)(=O)c1cnccc1NC1CCCCCCC1 | 2.31 | 1 | 7 | 22 mL/kg |  | ED50 (Mus musculus [12]): > 100 mg/kg; ED50 (Mus musculus [13]): > 100 mg/kg; ED50 (Mus musculus [14]): > 100 mg/kg; ED50 (Mus musculus [15]): 8.25 mg/kg; ED50 (Mus musculus [16]): > 100 mg/kg; TD50 at 3 h [17]: 114 mg/kg |
| O=[N+]([O-])/C=C(\NC1CCCCCCC1)NS(=O)(=O)c1cnccc1NC1CCCCCC1 | 2.57 | 1 | 4 | 23 mL/kg |  |  |
| Cc1cccc(Nc2ccncc2S(=O)(=O)N/C(=C/[N+](=O)[O-])NC2CCCCC2)c1 | 1.66 | 1 |  | 29 mL/kg | 2 |  |
| O=[N+]([O-])/C=C(\NC1CCCCCC1)NS(=O)(=O)c1cnccc1NC1CCCCCCC1 | 2.59 | 2 |  | 20 mL/kg | 5 |  |
| O=[N+]([O-])/C=C(\NC1CCCCC1)NS(=O)(=O)c1cnccc1NC1CCCCCC1 | 1.99 | 1 |  | 18 mL/kg | 5 |  |
| Cc1cccc(Nc2ccncc2S(=O)(=O)N/C(=C/[N+](=O)[O-])NC(C)C)c1 |  |  |  |  |  | logD [7]: 1.12 |
| O=[N+]([O-])/C=C(\NC1CCCCCCC1)NS(=O)(=O)c1cnccc1NC1CCCCCCC1 | 2.86 | 0 | 3 | 22 mL/kg |  |  |
| O=[N+]([O-])/C=C(\NC1CCCCC1)NS(=O)(=O)c1cnccc1NC1CCCCC1 | 1.67 | 0 | 4 | 20 mL/kg |  |  |
| O=[N+]([O-])/C=C(\NC1CCCCCCC1)NS(=O)(=O)c1cnccc1NC1CCCCC1 | 2.27 | 2 | 4 | 21 mL/kg |  |  |
| O=C1NC(=O)C(c2ccccc2)(c2ccccc2)N1 [PHENYTOIN] |  |  |  |  |  | ED50 (Mus musculus [18]): > 100 mg/kg; ED50 (Mus musculus [19]): > 100 mg/kg; ED50 (Mus musculus [20]): 9.51 mg/kg; ED50 (Mus musculus [21]): > 100 mg/kg; ED50 (Mus musculus [22]): > 100 mg/kg |
| Cc1cccc(Nc2ccncc2S(=O)(=O)NC(=O)NC(C)C)c1 [TORSEMIDE] |  | 0 |  | 88 mL/kg | 0 |  |
